Measurements: ChEMBL document CHEMBL4828720, “Macrocyclic Immunoproteasome Inhibitors as a Potential Therapy for Alzheimer's Disease” (J Med Chem, 2021)
The source made the active and inactive calls. The rule behind the calls is not given here.

Tests used:
Homo sapiens = species: Homo sapiens; assay: Selectivity index, ratio of IC50 for inhibition of human 20S proteasome LMP2 activity in human RPMI-8226 cells overexpressing ABCB1 to IC50 for inhibition of human 20S proteasome LMP2 activity in human RPMI-8226 cells; assay type: cell-based
Summary of the method: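 Carfilzomib-resistant RPMI 8226/ABCB1 line, kept drug-free for two weeks, alongside parental RPMI 8226. Cells exposed to varying inhibitor concentrations for 72 h, n=3 per concentration. Lysates (5 μg protein, pH 8.0 Tris/EDTA/0.035% SDS buffer) read with 100 μM Ac-PAL-AMC at ex 360/em 460 nm every minute for 1 h. IC50 from curve fitting, mean ± SD.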

[1] = Inhibition of human 20S proteasome X using Ac-WLA-AMC as fluorogenic substrate measured every minute for 1 hr by fluorescence assay
Summary of the method: (§1)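 Purified human 20S constitutive or immunoproteasome, 50 ng in 20 mM Tris-HCl, 0.5 mM EDTA, 0.035% SDS, pH 8.0. Preincubated 1 h with inhibitor at 3-10,000 nM (8 concentrations). Substrates at 100 μM: Ac-PAL-AMC (LMP2), Ac-nLPnLD-AMC (Y), Ac-ANW-AMC (LMP7). Ac-WLA-AMC (X) at 20 μM. AMC fluorescence (360/460 nm) read each minute for 1 h; 3 replicates.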

Mus musculus [2] = assay: Cognitive enhancing effect in Tg2576 mouse assessed as shorter distances travelled before reaching the escape platform at 10 mg/kg, iv administered twice weekly and measured after 5 days by Morris water maze test; assay type: functional, organism-based; details: time 5.0 day
Summary of the method: (§2)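 Tg2576 mice, 9 months old, given 10 mg/kg twice weekly for 3 weeks. Morris water maze in 25 ± 1 °C water, platform hidden 1-1.5 cm below surface. Three 60-s trials a day from randomized start points for 5 days. Swim paths tracked from an overhead camera. Single probe trial on day 6 scored as time in target quadrant. n=5 treated, n=12 control on days 4-5; Student's t-test.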

[3] = Toxicity in ICR mouse; details: in vivo
[4] = Drug concentration in ICR mouse brain at 10 mg/kg, iv after 1 hr by LC-MS/MS analysis; assay type: ADME, organism-based; details: in vivo
Summary of the method: (§3)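 ICR mice received a single intravenous dose of 10 mg/kg. Brain homogenates taken at 1 h post-dose were assayed for compound level and for LMP2 activity.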

[5] = target: T1, Proteasome subunit beta type-9 (Homo sapiens, UniProt P28065); assay: Inhibition of human 20S proteasome LMP2 activity in human RPMI-8226 cells overexpressing ABCB1 using Ac-PAL-AMC as fluorogenic substrate incubated for 72 hrs by fluorescence assay; assay type: cell-based
T1 sequence (P28065 whole entry): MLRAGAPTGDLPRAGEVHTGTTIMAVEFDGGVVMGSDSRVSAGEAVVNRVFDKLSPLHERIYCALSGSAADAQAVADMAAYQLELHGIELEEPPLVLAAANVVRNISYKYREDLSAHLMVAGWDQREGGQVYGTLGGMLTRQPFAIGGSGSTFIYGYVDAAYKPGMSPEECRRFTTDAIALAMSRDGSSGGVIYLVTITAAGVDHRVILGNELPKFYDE

Mus musculus [6] = assay: Cognitive enhancing effect in Tg2576 mouse assessed as reduction in escape latency at 10 mg/kg, iv administered twice weekly and measured after 5 days by Morris water maze test; assay type: functional, organism-based; details: time 5.0 day; summary of the method: as §2
[7] = Inhibition of human 20S proteasome Y using Ac-nLPnLD-AMC as fluorogenic substrate measured every minute for 1 hr by fluorescence assay
Summary of the method: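 Preincubated 1 h with inhibitor at 3-10,000 nM (8 concentrations). Substrates at 100 μM: Ac-PAL-AMC (LMP2), Ac-nLPnLD-AMC (Y), Ac-ANW-AMC (LMP7). Ac-WLA-AMC (X) at 20 μM. AMC fluorescence (360/460 nm) read each minute for 1 h; 3 replicates.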

Mus musculus [8] = species: Mus musculus; assay: Protection against inflammation-triggered RPE degeneration in Tg2576 mouse by immunostaining based confocal microscopic analysis; assay type: functional, organism-based
Summary of the method: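 RPE collected after behavioral testing from treated Tg2576 mice and from age-matched non-transgenic ICR mice. Eyecups dissected in ice-cold PBS and retina removed. Tissue permeabilized with 0.2% Triton X-100 for 15 min, blocked with 3% BSA, then anti-β-catenin (1:100) overnight at 4 °C. Alexa 555 secondary 2 h, imaged by confocal microscopy.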

Mus musculus [9] = assay: In vivo inhibition of immunoproteasome in Tg2576 mouse assessed as reduction in serum IL-1alpha level at 10 mg/kg, iv administered twice weekly for 3 weeks by ELISA; assay type: functional, organism-based
Summary of the method: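 Serum from Tg2576 mice dosed at 10 mg/kg twice weekly for 3 weeks, diluted 1:5. IL-1α sandwich ELISA: samples and standards 2 h at room temperature, detection antibody 1 h, avidin-HRP 30 min. Stopped with 2N H2SO4 and read at 450 nm against a standard curve of seven twofold dilutions. n=3.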

[10] = Metabolic stability in ICR mouse whole blood at 1 uM measured upto 30 mins by LC-MS/MS analysis; assay type: ADME, tissue-based; details: 0.5 h
Summary of the method: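 Tissues from male ICR mice, 7 weeks old. Heparinized (25 IU/mL) whole blood, or liver homogenized in ice-cold PBS, prewarmed to 37 °C and spiked to a final 1 μM. Samples taken at 0, 10 and 30 min (blood) or 0, 10 and 20 min (liver). […] Remaining drug quantified by C18 LC-MS/MS.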

[11] = target: T1, Proteasome subunit beta type-9; assay: Inhibition of human 20S proteasome LMP2 activity in human RPMI-8226 cells using Ac-PAL-AMC as fluorogenic substrate incubated for 72 hrs by fluorescence assay; assay type: cell-based
Mus musculus [12] = assay: Cognitive enhancing effect in Tg2576 mouse assessed as improvement in spatial learning and memory by measuring increase in time spent in target quadrant at 10 mg/kg, iv administered twice weekly and measured after 6 days during probe trial by Morris water maze test; assay type: functional, organism-based; details: time 6.0 day; summary of the method: as §2
[13] = target: T2, Proteasome subunit beta type-8 (Homo sapiens, UniProt P28062); assay: Inhibition of human 20S proteasome LMP7 using Ac-ANW-AMC as fluorogenic substrate measured every minute for 1 hr by fluorescence assay; summary of the method: as §1
T2 sequence (P28062 whole entry): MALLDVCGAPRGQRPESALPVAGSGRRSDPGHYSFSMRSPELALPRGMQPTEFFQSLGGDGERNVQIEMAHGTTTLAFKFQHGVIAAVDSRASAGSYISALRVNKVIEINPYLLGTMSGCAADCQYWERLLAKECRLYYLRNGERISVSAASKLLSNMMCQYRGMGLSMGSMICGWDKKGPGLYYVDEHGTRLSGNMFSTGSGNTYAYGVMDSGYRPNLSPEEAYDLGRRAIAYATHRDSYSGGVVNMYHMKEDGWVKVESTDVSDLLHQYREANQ

[14] = target: T3, Proteasome subunit beta type-9 (Mus musculus) (UniProt P28076); assay: Inhibition of LMP2 in ICR mouse brain homogenate at 10 mg/kg, iv after 1 hr; assay type: organism-based; summary of the method: as §3
T3 sequence (whole entry): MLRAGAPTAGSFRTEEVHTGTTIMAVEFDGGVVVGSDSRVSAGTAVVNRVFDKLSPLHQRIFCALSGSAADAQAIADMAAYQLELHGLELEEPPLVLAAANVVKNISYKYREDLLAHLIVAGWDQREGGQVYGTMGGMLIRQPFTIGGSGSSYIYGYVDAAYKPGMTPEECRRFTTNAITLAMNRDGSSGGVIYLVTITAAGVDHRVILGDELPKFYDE

Which results are given for `C[C@]1(C(=O)[C@H](Cc2ccccc2)NC(=O)[C@@H]2Cc3ccc(cc3)OCCCCCCCC(=O)N3CCC[C@H]3C(=O)N2)CO1`?
Ratio IC50 (Homo sapiens): 3.3; IC50 [1]: 4640 nM; Activity (Mus musculus [2]): Active; Activity [3]: Non-Toxic; Ct [4]: 3.5 pmol/g; IC50 [5]: 106 nM; Activity (Mus musculus [6]): Active; IC50 [7]: 8380 nM; Activity (Mus musculus [8]): Active; inhibition (Mus musculus [9]): Active; Stability [10]: Stable; IC50 [11]: 32.7 nM; Activity (Mus musculus [12]): Active; IC50 [13]: 399 nM; inhibition [14]: inactive
